# Laboratory results taken from ChEMBL document CHEMBL2086252, “Syntheses and evaluation of anticonvulsant activity of novel branched alkyl carbamates” (J Med Chem, 2012).
# Active and inactive are the calls of the source. The rule behind the calls is not given here.
# Assays:
# [1] = system: Mus musculus; test: Anticonvulsant activity in albino CF1 mouse assessed as protection against subcutaneous metrazol-induced seizures at 30 mg/kg, ip after 0.5 hrs; assay type: functional, organism-based; set-up: dose 30 mg/kg
# Method in brief: (§1)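 Mice dosed ip at 30, 100 or 300 mg/kg, then tested 0.5 h and 4 h after administration in the MES or scMet test. Protection was recorded as animals protected over animals tested. Neurotoxicity was recorded as motor impairment or sedation, as animals affected over animals tested.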
# [2] = system: Mus musculus; test: Anticonvulsant activity in albino CF1 mouse assessed as protection against subcutaneous metrazol-induced seizures at 30 mg/kg, ip after 4 hrs; assay type: functional, organism-based; set-up: dose 30 mg/kg; method in brief: as §1
# [3] = system: Mus musculus; test: Anticonvulsant activity in albino CF1 mouse assessed as protection against maximal electroshock-induced seizures at 30 mg/kg, ip after 0.5 hrs; assay type: functional, organism-based; set-up: dose 30 mg/kg; method in brief: as §1
# [4] = system: Mus musculus; test: Anticonvulsant activity in albino CF1 mouse assessed as protection against maximal electroshock-induced seizures at 100 mg/kg, ip after 0.5 hrs; assay type: functional, organism-based; set-up: dose 100 mg/kg; method in brief: as §1
# [5] = system: Mus musculus; test: Neurotoxicity in albino CF1 mouse assessed as minimal motor impairment at 30 mg/kg, ip after 0.5 hrs by rotarod test; assay type: toxicity, organism-based; set-up: dose 30 mg/kg, route intraperitoneal; details: in vivo; method in brief: as §1
# [6] = system: Mus musculus; test: Neurotoxicity in albino CF1 mouse assessed as minimal motor impairment at 100 mg/kg, ip after 0.5 hrs by rotarod test; assay type: toxicity, organism-based; set-up: dose 100 mg/kg, route intraperitoneal; details: in vivo; method in brief: as §1
# [7] = system: Mus musculus; test: Neurotoxicity in albino CF1 mouse assessed as minimal motor impairment at 300 mg/kg, ip after 0.5 hrs by rotarod test; assay type: toxicity, organism-based; set-up: dose 300 mg/kg, route intraperitoneal; details: in vivo; method in brief: as §1
# [8] = system: Rattus norvegicus; test: Neurotoxicity in pilocarpine-induced status epilepticus Sprague-Dawley albino rat model assessed as minimal motor impairment at 100 mg/kg, ip after 0.25 hr by rotarod test; assay type: toxicity, organism-based; set-up: dose 100 mg/kg, route intraperitoneal; details: in vivo
# [9] = system: Rattus norvegicus; test: Neurotoxicity in pilocarpine-induced status epilepticus Sprague-Dawley albino rat model assessed as minimal motor impairment at 300 mg/kg, ip after 0.25 hr by rotarod test; assay type: toxicity, organism-based; set-up: dose 300 mg/kg, route intraperitoneal; details: in vivo
# Method in brief: (§2)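 Rat pilocarpine status epilepticus model: test carbamate given at 0 or 30 min after the first observed Racine stage 3 motor seizure, which marks SE onset. Neurotoxicity was scored within the same model.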
# [10] = system: Rattus norvegicus; test: Neurotoxicity in pilocarpine-induced status epilepticus Sprague-Dawley albino rat model assessed as minimal motor impairment at 100 mg/kg, ip after 0.5 hrs by rotarod test; assay type: toxicity, organism-based; set-up: dose 100 mg/kg, route intraperitoneal; details: in vivo
# [11] = system: Rattus norvegicus; test: Neurotoxicity in pilocarpine-induced status epilepticus Sprague-Dawley albino rat model assessed as minimal motor impairment at 300 mg/kg, ip after 0.5 hrs by rotarod test; assay type: toxicity, organism-based; set-up: dose 300 mg/kg, route intraperitoneal; details: in vivo; method in brief: as §2
# [12] = system: Rattus norvegicus; test: Neurotoxicity in pilocarpine-induced status epilepticus Sprague-Dawley albino rat model assessed as minimal motor impairment at 100 mg/kg, ip after 1 hr by rotarod test; assay type: toxicity, organism-based; set-up: dose 100 mg/kg, route intraperitoneal; details: in vivo
# [13] = system: Rattus norvegicus; test: Neurotoxicity in pilocarpine-induced status epilepticus Sprague-Dawley albino rat model assessed as minimal motor impairment at 300 mg/kg, ip after 1 hr by rotarod test; assay type: toxicity, organism-based; set-up: dose 300 mg/kg, route intraperitoneal; details: in vivo; method in brief: as §2
# [14] = system: Rattus norvegicus; test: Neurotoxicity in pilocarpine-induced status epilepticus Sprague-Dawley albino rat model assessed as minimal motor impairment at 100 mg/kg, ip after 2 hrs by rotarod test; assay type: toxicity, organism-based; set-up: dose 100 mg/kg, route intraperitoneal; details: in vivo
# [15] = system: Rattus norvegicus; test: Neurotoxicity in pilocarpine-induced status epilepticus Sprague-Dawley albino rat model assessed as minimal motor impairment at 300 mg/kg, ip after 2 hrs by rotarod test; assay type: toxicity, organism-based; set-up: dose 300 mg/kg, route intraperitoneal; details: in vivo; method in brief: as §2
# [16] = system: Rattus norvegicus; test: Neurotoxicity in pilocarpine-induced status epilepticus Sprague-Dawley albino rat model assessed as minimal motor impairment at 100 mg/kg, ip after 4 hrs by rotarod test; assay type: toxicity, organism-based; set-up: dose 100 mg/kg, route intraperitoneal; details: in vivo
# [17] = system: Rattus norvegicus; test: Neurotoxicity in pilocarpine-induced status epilepticus Sprague-Dawley albino rat model assessed as minimal motor impairment at 300 mg/kg, ip after 4 hrs by rotarod test; assay type: toxicity, organism-based; set-up: dose 300 mg/kg, route intraperitoneal; details: in vivo; method in brief: as §2
# [18] = system: Mus musculus; test: Anticonvulsant activity in albino CF1 mouse assessed as protection against subcutaneous metrazol-induced seizures at 100 mg/kg, ip after 0.5 hrs; assay type: functional, organism-based; set-up: dose 100 mg/kg; method in brief: as §1
# [19] = system: Mus musculus; test: Anticonvulsant activity in albino CF1 mouse assessed as protection against subcutaneous metrazol-induced seizures at 300 mg/kg, ip after 0.5 hrs; assay type: functional, organism-based; set-up: dose 300 mg/kg; method in brief: as §1
# [20] = system: Mus musculus; test: Anticonvulsant activity in albino CF1 mouse assessed as protection against subcutaneous metrazol-induced seizures at 100 mg/kg, ip after 4 hrs; assay type: functional, organism-based; set-up: dose 100 mg/kg; method in brief: as §1
# [21] = system: Mus musculus; test: Anticonvulsant activity in albino CF1 mouse assessed as protection against subcutaneous metrazol-induced seizures at 300 mg/kg, ip after 4 hrs; assay type: functional, organism-based; set-up: dose 300 mg/kg; method in brief: as §1
# [22] = system: Mus musculus; test: Anticonvulsant activity in albino CF1 mouse assessed as protection against maximal electroshock-induced seizures at 300 mg/kg, ip after 0.5 hrs; assay type: functional, organism-based; set-up: dose 300 mg/kg; method in brief: as §1
# [23] = system: Mus musculus; test: Anticonvulsant activity in albino CF1 mouse assessed as protection against maximal electroshock-induced seizures at 30 mg/kg, ip after 4 hrs; assay type: functional, organism-based; set-up: dose 30 mg/kg; method in brief: as §1
# [24] = system: Mus musculus; test: Anticonvulsant activity in albino CF1 mouse assessed as protection against maximal electroshock-induced seizures at 100 mg/kg, ip after 4 hrs; assay type: functional, organism-based; set-up: dose 100 mg/kg; method in brief: as §1
# [25] = system: Mus musculus; test: Anticonvulsant activity in albino CF1 mouse assessed as protection against maximal electroshock-induced seizures at 300 mg/kg, ip after 4 hrs; assay type: functional, organism-based; set-up: dose 300 mg/kg; method in brief: as §1
# [26] = system: Mus musculus; test: Neurotoxicity in albino CF1 mouse assessed as minimal motor impairment at 30 mg/kg, ip after 4 hrs by rotarod test; assay type: toxicity, organism-based; set-up: dose 30 mg/kg, route intraperitoneal; details: in vivo; method in brief: as §1
# [27] = system: Mus musculus; test: Neurotoxicity in albino CF1 mouse assessed as minimal motor impairment at 100 mg/kg, ip after 4 hrs by rotarod test; assay type: toxicity, organism-based; set-up: dose 100 mg/kg, route intraperitoneal; details: in vivo; method in brief: as §1
# [28] = system: Mus musculus; test: Neurotoxicity in albino CF1 mouse assessed as minimal motor impairment at 300 mg/kg, ip after 4 hrs by rotarod test; assay type: toxicity, organism-based; set-up: dose 300 mg/kg, route intraperitoneal; details: in vivo; method in brief: as §1
# [29] = system: Rattus norvegicus; test: Anticonvulsant activity in Sprague-Dawley albino rat assessed as protection against maximal electroshock-induced seizures at 30 mg/kg, po after 15 mins; assay type: functional, organism-based; set-up: dose 30 mg/kg
# Method in brief: (§3)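 Rats dosed orally. Anti-MES protection was scored as animals protected over animals tested at each time after dosing. Neurotoxicity was scored as motor impairment or sedation, as animals affected over animals tested.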
# [30] = system: Rattus norvegicus; test: Anticonvulsant activity in Sprague-Dawley albino rat assessed as protection against maximal electroshock-induced seizures at 30 mg/kg, po after 30 mins; assay type: functional, organism-based; set-up: dose 30 mg/kg; method in brief: as §3
# [31] = system: Rattus norvegicus; test: Anticonvulsant activity in Sprague-Dawley albino rat assessed as protection against maximal electroshock-induced seizures at 30 mg/kg, po after 1 hr; assay type: functional, organism-based; set-up: dose 30 mg/kg; method in brief: as §3
# [32] = system: Rattus norvegicus; test: Anticonvulsant activity in Sprague-Dawley albino rat assessed as protection against maximal electroshock-induced seizures at 30 mg/kg, po after 2 hrs; assay type: functional, organism-based; set-up: dose 30 mg/kg; method in brief: as §3
# [33] = system: Rattus norvegicus; test: Anticonvulsant activity in Sprague-Dawley albino rat assessed as protection against maximal electroshock-induced seizures at 30 mg/kg, po after 4 hrs; assay type: functional, organism-based; set-up: dose 30 mg/kg; method in brief: as §3
# [34] = system: Rattus norvegicus; test: Neurotoxicity in Sprague-Dawley albino rat assessed as minimal motor impairment at 30 mg/kg, po by rotarod test; assay type: toxicity, organism-based; set-up: dose 30 mg/kg, route oral; details: in vivo; method in brief: as §3
# [35] = system: Rattus norvegicus; test: Neurotoxicity in pilocarpine-induced status epilepticus Sprague-Dawley albino rat model assessed as minimal motor impairment at 30 mg/kg, ip after 0.25 hr by rotarod test; assay type: toxicity, organism-based; set-up: dose 30 mg/kg, route intraperitoneal; details: in vivo; method in brief: as §2
# [36] = system: Rattus norvegicus; test: Neurotoxicity in pilocarpine-induced status epilepticus Sprague-Dawley albino rat model assessed as minimal motor impairment at 30 mg/kg, ip after 0.5 hrs by rotarod test; assay type: toxicity, organism-based; set-up: dose 30 mg/kg, route intraperitoneal; details: in vivo; method in brief: as §2
# [37] = system: Rattus norvegicus; test: Neurotoxicity in pilocarpine-induced status epilepticus Sprague-Dawley albino rat model assessed as minimal motor impairment at 30 mg/kg, ip after 1 hr by rotarod test; assay type: toxicity, organism-based; set-up: dose 30 mg/kg, route intraperitoneal; details: in vivo; method in brief: as §2
# [38] = system: Rattus norvegicus; test: Neurotoxicity in pilocarpine-induced status epilepticus Sprague-Dawley albino rat model assessed as minimal motor impairment at 30 mg/kg, ip after 2 hrs by rotarod test; assay type: toxicity, organism-based; set-up: dose 30 mg/kg, route intraperitoneal; details: in vivo; method in brief: as §2
# [39] = system: Rattus norvegicus; test: Neurotoxicity in pilocarpine-induced status epilepticus Sprague-Dawley albino rat model assessed as minimal motor impairment at 30 mg/kg, ip after 4 hrs by rotarod test; assay type: toxicity, organism-based; set-up: dose 30 mg/kg, route intraperitoneal; details: in vivo; method in brief: as §2
# [40] = system: Rattus norvegicus; test: Anticonvulsant activity in ip dosed Sprague-Dawley albino rat assessed as protection against pilocarpine-induced status epilepticus after 0.5 hrs; assay type: functional
# Method in brief: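 Pilocarpine status epilepticus model in rats. Number and severity of convulsive seizures were observed behaviourally.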
Structure (SMILES),Activity [1],Activity [2],Activity [3],Activity [5],Activity [6],Activity [7],Activity [8],Activity [9],Activity [10],Activity [11],Activity [12],Activity [13],Activity [14],Activity [15],Activity [16],Activity [17],Activity [18],Activity [19],Activity [20],Activity [21],further results
CC(C)(C)CCOC(N)=O,inactive,inactive,Active,Toxic,Toxic,Toxic,Non-toxic,Toxic,Non-toxic,Toxic,Non-toxic,Non-toxic,Non-toxic,Non-toxic,Non-toxic,Non-toxic,–,–,–,–,Activity [4]: Active
CCCC(COC(N)=O)C(C)CC (racemic),inactive,inactive,inactive,Non-toxic,–,–,Toxic,Non-toxic,Toxic,Non-toxic,–,Non-toxic,Non-toxic,Non-toxic,Non-toxic,Non-toxic,inactive,Active,inactive,inactive,Activity [22]: Active; Activity [23]: inactive; Activity [24]: inactive; Activity [25]: Active; Activity [26]: Non-toxic; Activity [27]: Non-toxic; Activity [28]: Non-toxic; Activity [29]: inactive; Activity [30]: inactive; Activity [31]: inactive; Activity [32]: inactive; Activity [33]: inactive; Activity [34]: Non-toxic; Activity [35]: Toxic; Activity [36]: Toxic; Activity [37]: Toxic; Activity [38]: Toxic; Activity [39]: Toxic
CCC(CC)COC(N)=O,inactive,inactive,inactive,Non-toxic,Non-toxic,Toxic,–,Toxic,–,Toxic,Non-toxic,Non-toxic,Non-toxic,Non-toxic,Non-toxic,Non-toxic,inactive,Active,inactive,inactive,Activity [22]: Active; Activity [23]: inactive; Activity [24]: inactive; Activity [25]: inactive; Activity [26]: Non-toxic; Activity [27]: Non-toxic; Activity [28]: Non-toxic; Activity [29]: inactive; Activity [30]: inactive; Activity [31]: inactive; Activity [32]: inactive; Activity [33]: inactive; Activity [34]: Non-toxic
NC(=O)N1c2ccccc2C=Cc2ccccc21 [CARBAMAZEPINE],–,–,–,–,–,–,–,–,–,–,–,–,–,–,–,–,–,–,–,–,ED50 [40]: 50 mg/kg
